Results gathered from unrelated publications.
Read-out: cell growth or viability

| SMILES | cell line | technique | time | setting | IC50 |
| --- | --- | --- | --- | --- | --- |
| N=C(N/N=C/c1cccc([N+](=O)[O-])c1)N/N=C/c1cccc([N+](=O)[O-])c1 | L6 | resazurin | 70 h |  | 17.7 µM |
| O=C1CCN2C(=O)c3cc(F)c(F)cc3C2C(=O)Nc2ccccc21 (stereo not shown) | L6 |  |  |  | > 290 µM |
| CNC(=O)c1cc(Oc2ccc(NC(=O)Nc3ccc(Cl)c(C(F)(F)F)c3)cc2)ccn1 | NCI-H460 | MTT | 72 h |  | 3.81 µM |
| CCOC(=O)c1ccc2c(c1)C(=O)CCN1C(=O)c3ccccc3C1C(=O)N2 (stereo not shown) | L6 |  |  |  | > 260 µM |
| CO[C@]12C[C@@H](COC(=O)c3cncc(Br)c3)CN(C)[C@@H]1Cc1cn(C)c3cccc2c13 | HNE1 | MTT | 48 h |  | 1.45 µM |
| C=C(F)C(=O)N1CCN(c2nc(OC[C@@H]3CCCN3C)nc3c2CCN(c2cccc4cccc(Cl)c24)C3)C[C@@H]1CC#N | A-427 | ATP luminescence |  | 3D culture | > 1 µM |
| O=C1Nc2ccccc2C2(O)CCN3C12c1ccccc1S3(=O)=O (stereo not shown) | L6 |  |  |  | > 290 µM |
| N=C(NN=CCc1ccc(OC(F)F)cc1)NN=CCc1ccc(OC(F)F)cc1 | L6 | resazurin | 70 h |  | 2.03 µM |
| COc1cc2nc(N3CCN(C(=O)C4COc5ccccc5O4)CC3)nc(N)c2cc1OC (stereo not shown) | HNE1 | MTT | 48 h |  | 22.4 µM |
| COc1cc2c3c(n(CCCNCCO)c(=O)c2cc1OC)-c1nc2c(cc1C3=O)OCO2 | RS4-11 | MTS | 72 h |  | 0.034 µM |
| O=C1CCN2C(=O)c3ccccc3C2C(=O)Nc2cc(F)ccc21 (stereo not shown) | L6 |  |  |  | > 300 µM |
| N=C(NN=Cc1ccc(OC(F)F)cc1)NN=Cc1ccc(OC(F)F)cc1 | L6 | resazurin | 70 h |  | 13.4 µM |
| CC(C)c1ccccc1[C@@H]1CCCN1C1CC2(CCN(c3ccc(C(=O)NS(=O)(=O)c4ccc(NC[C@H]5CC[C@](C)(O)CC5)c([N+](=O)[O-])c4)c(Oc4cnc5[nH]ccc5c4)c3)CC2)C1 | RS4-11 | ATP luminescence | 48 h |  | 0.00056 µM |
| CCNCCCn1c2c(c3cc(OC)c(OC)cc3c1=O)C(=O)c1cc3c(nc1-2)OCO3 | RS4-11 | MTS | 72 h |  | 0.038 µM |
| N#Cc1cccc(C=NNC(=N)NN=Cc2cccc(C#N)c2)c1 | L6 | resazurin | 70 h |  | 6.65 µM |
| COc1cc2nc(N3CCN(C(=O)c4ccco4)CC3)nc(N)c2cc1OC | HK-1 | MTT | 48 h |  | 30 µM |
| N=C(N/N=C/c1ccc(Oc2ccccc2)cc1)N/N=C/c1ccc(Oc2ccccc2)cc1 | L6 | resazurin | 70 h |  | 4.44 µM |
| COc1cc2c(cc1OC)-c1cc3ccc(OC)c(OCCN)c3c[n+]1CC2 | NCI-H460 | MTT | 72 h |  | > 80 µM |
| O=C1CCN2C(=O)CCC2C(=O)Nc2ccccc21 (stereo not shown) | L6 |  |  |  | > 390 µM |
| O=C1CCC(N2Cc3c(C#CC4CCN(C(=O)[C@H]5CC[C@H](NC(=O)[C@H]6NC7(CCCCC7)[C@]7(C(=O)Nc8cc(Cl)ccc87)[C@H]6c6cccc(Cl)c6F)CC5)CC4)cccc3C2=O)C(=O)N1 (stereo partly shown) | RS4-11 |  |  |  | 0.062 µM |
| N=C(NN=CCc1ccc(OC(F)(F)F)cc1)NN=CCc1ccc(OC(F)(F)F)cc1 | L6 | resazurin | 70 h |  | 4.02 µM |
| Cc1cc(/C=C/C#N)cc(C)c1Nc1ccnc(Nc2ccc(C#N)cc2)n1 | HK-1 | MTT | 48 h |  | 7.59 µM |
